How the values were obtained:
[1] = biological target: T1, Mitogen-activated protein kinase 14 (Homo sapiens, UniProt Q16539); test: Competitive inhibition of p38alpha MAP kinase (unknown origin) in presence of 100 uM ATP
[2] = biological target: T1, Mitogen-activated protein kinase 14; test: Inhibition of p38alpha MAP kinase in human whole blood assessed as inhibition of LPS-induced TNFalpha release at 100 uM by ELISA
[3] = biological target: T1, Mitogen-activated protein kinase 14; test: Inhibition of p38alpha MAP kinase in human whole blood assessed as inhibition of LPS-induced TNFalpha release by ELISA
[4] = Metabolic stability in human/rat liver microsomes at 1 mg/ml after 180 mins by LC/MS analysis; type: ADME, Microsome; details: read-out: Stability
Outline: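 Rat and human liver microsomes were incubated with microsomal protein standardized to 1 mg/mL. Aliquots were withdrawn immediately after reaction start and at 10, 20, 40, 60, 120 and 180 min, then analysed by LC-MS.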

Liver microsome [5] = test: Metabolic stability in female human liver microsomes; type: ADME
Outline: (§1)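 Pooled liver microsomes, male and female, from rat and human were incubated separately. Time–concentration profiles of metabolite formation were followed by LC-MS. Incubations were run in triplicate and reported as mean ± SEM.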

Liver microsome [6] = test: Metabolic stability in male human liver microsomes; type: ADME; outline: as §1
Liver microsome [7] = test: Metabolic stability in female rat liver microsomes; type: ADME; outline: as §1
Liver microsome [8] = test: Metabolic stability in male rat liver microsomes; type: ADME; outline: as §1
[9] = biological target: T1, Mitogen-activated protein kinase 14; test: Competitive inhibition of p38alpha MAP kinase (unknown origin) at 10 uM in presence of 100 uM ATP
Mus musculus [10] = organism: Mus musculus; test: Metabolic stability in C57BL/6 mouse assessed as M-734 metabolite level in blood after 72 hrs by LC-MS/MS analysis; type: ADME, organism-based
Mus musculus [11] = organism: Mus musculus; test: Metabolic stability in C57BL/6 mouse assessed as M-732 metabolite level in blood after 72 hrs by LC-MS/MS analysis; type: ADME, organism-based
Mus musculus [12] = organism: Mus musculus; test: Metabolic stability in C57BL/6 mouse assessed as M-605 metabolite level in blood after 72 hrs by LC-MS/MS analysis; type: ADME, organism-based
Mus musculus [13] = organism: Mus musculus; test: Metabolic stability in C57BL/6 mouse assessed as M-603 metabolite level in blood after 72 hrs by LC-MS/MS analysis; type: ADME, organism-based
Mus musculus [14] = test: Terminal elimination rate in C57BL/6 mouse at 10 mg/kg, po; type: ADME, organism-based; parameters: dose 10 mg/kg, route oral; details: in vivo
[15] = AUC (0 to infinity) in C57BL/6 mouse at 10 mg/kg, po; type: ADME, organism-based; parameters: time infinity, dose 10 mg/kg, route oral; details: plasma
Outline: (§2)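 Male Black 6 C57 mice were dosed orally at 10 mg/kg. Plasma was sampled for up to 72 h postdose. Parent drug was quantified by LC-MS/MS after derivatization with 4-pyridinylboronic acid (70 °C, 40 min). Parameters came from noncompartmental analysis of mean plasma concentration–time profiles.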

[16] = AUC (0 to t) in C57BL/6 mouse at 10 mg/kg, po; type: ADME, organism-based; parameters: dose 10 mg/kg, route oral; details: plasma; outline: as §2
Mus musculus [17] = test: Half life in C57BL/6 mouse at 10 mg/kg, po; type: ADME, organism-based; parameters: dose 10 mg/kg, route oral; details: in vivo; outline: as §2
[18] = Tmax in C57BL/6 mouse at 10 mg/kg, po; type: ADME, organism-based; parameters: dose 10 mg/kg, route oral; details: in vivo
[19] = Cmax in C57BL/6 mouse at 10 mg/kg, po; type: ADME, organism-based; parameters: dose 10 mg/kg, route oral; details: in vivo; outline: as §2

T1 sequence (Q16539 whole entry): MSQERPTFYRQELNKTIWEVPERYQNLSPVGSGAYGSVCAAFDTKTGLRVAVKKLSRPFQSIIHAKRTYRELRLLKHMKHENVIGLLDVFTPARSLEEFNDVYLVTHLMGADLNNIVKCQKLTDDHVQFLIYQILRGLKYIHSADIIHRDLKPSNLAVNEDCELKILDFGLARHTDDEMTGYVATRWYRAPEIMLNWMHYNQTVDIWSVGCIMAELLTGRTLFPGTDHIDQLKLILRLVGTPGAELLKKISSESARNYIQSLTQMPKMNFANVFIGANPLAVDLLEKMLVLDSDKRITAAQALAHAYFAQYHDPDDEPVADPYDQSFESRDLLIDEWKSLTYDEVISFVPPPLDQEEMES

Row | Structure (SMILES) | IC50 [1] | IC50 [3] | also measured
1 | Nc1cc(F)ccc1Nc1ccc2c(c1)OCc1c(OCCN3CCOCC3)cccc1C2=O | 72 nM | – | inhibition [2]: 38.8%
2 | O=c1c2ccccc2ccc2cc(Nc3ccc(F)cc3F)ccc12 | 4200 nM | – | –
3 | COc1cccc2c1COc1cc(Nc3ccc(F)cc3N)ccc1C2=O | 87 nM | – | –
4 | Nc1ccc2c(c1)C(=O)c1ccc(Nc3ccccc3N)cc1OC2 | 205 nM | 683 nM | –
5 | CN(C)CCOc1ccc2c(c1)COc1cc(Nc3ccc(F)cc3F)ccc1C2=O | 53 nM | 38100 nM | –
6 | Nc1ccc2c(c1)C(=O)c1ccc(Nc3cc(F)c(F)cc3F)cc1OC2 | 74 nM | 7810 nM | –
7 | CC1(C)OC[C@@H](COc2ccc3c(c2)C(=O)c2ccc(Nc4ccc(F)cc4F)cc2OC3)O1 | 207 nM | 1440 nM | –
8 | O=C1c2ccc(Nc3ccc(F)cc3F)cc2OCc2cccc(OC[C@H](O)CO)c21 | > 10000 nM | – | –
9 | O=C1c2ccc(OCC[C@@H](O)CO)cc2COc2cc(Nc3ccc(F)cc3F)ccc21 | 21 nM | 37900 nM | –
10 | O=C1c2ccc(Nc3ccc(F)cc3F)cc2OCc2c(OC[C@@H](O)CO)cccc21 | 25 nM | 90400 nM | –
11 | Nc1ccc2c(c1)C(=O)c1ccc(Nc3ccc(F)cc3F)cc1OC2 | 43 nM | 1940 nM | –
12 | O=C1c2cc(OC[C@@H](O)CO)ccc2COc2cc(Nc3ccc(F)cc3F)ccc21 | 61 nM | 591 nM | –
13 | Nc1cccc(Nc2ccc3c(c2)OCc2ccc(OCCN4CCOCC4)cc2C3=O)c1 | 146 nM | 684 nM | –
14 | O=C1c2ccc(Nc3ccc(F)cc3F)cc2CCc2ccc(OCCO)cc21 | 19 nM | 583 nM | remaining at 3 h [4]: 86%
15 | CC1(C)OC[C@@H](CCOc2ccc3c(c2)COc2cc(Nc4ccc(F)cc4F)ccc2C3=O)O1 | 516 nM | – | –
16 | O=C(Nc1ccc(F)c(Nc2ccc3c(c2)OCc2c(OCCN4CCOCC4)cccc2C3=O)c1)c1ccccc1 | 10 nM | – | inhibition [2]: 39%
17 | O=C1c2cc(NCCN3CCOCC3)ccc2COc2cc(Oc3ccc(F)cc3F)ccc21 | 819 nM | – | –
18 | COc1cccc2c1COc1cc(Nc3ccccc3N)ccc1C2=O | 94 nM | – | –
19 | O=C1c2cc(O)ccc2COc2cc(Nc3ccc(F)cc3F)ccc21 | 122 nM | 1850 nM | –
20 | CC1(C)OC[C@H](COc2cccc3c2COc2cc(Nc4ccc(F)cc4F)ccc2C3=O)O1 | 481 nM | – | inhibition [2]: 42.4%
21 | Nc1ccc2c(c1)C(=O)c1ccc(Nc3ccccc3F)cc1OC2 | 111 nM | 4540 nM | –
22 | O=C1c2cc(NCCN3CCOCC3)ccc2COc2cc(Nc3ccc(F)cc3F)ccc21 | 28 nM | 1100 nM | –

Row | Structure (SMILES) | IC50 [1] | IC50 [3] | also measured
23 | O=C(Nc1ccc(F)c(Nc2ccc3c(c2)OCc2ccc(OCCN4CCOCC4)cc2C3=O)c1)c1ccccc1 | 3 nM | 1560 nM | –
24 | O=C1c2ccccc2CCc2cc(Nc3ccc(F)cc3F)ccc21 | 95 nM | 1910 nM | Stability (Liver microsome [5]): Unstable; Stability (Liver microsome [6]): Unstable; Stability (Liver microsome [7]): Unstable; Stability (Liver microsome [8]): Unstable; remaining at 3 h [4]: 43%
25 | Nc1ccc2c(c1)C(=O)c1ccc(Oc3ccc(F)cc3F)cc1OC2 | 763 nM | – | –
26 | Nc1ccccc1Nc1ccc2c(c1)OCc1ccc(OCCN3CCOCC3)cc1C2=O | 107 nM | 490 nM | –
27 | CC1(C)OC[C@H](COc2ccc3c(c2)C(=O)c2ccc(Nc4ccc(F)cc4F)cc2OC3)O1 | 48 nM | 1300 nM | –
28 | Nc1ccc2c(c1)C(=O)c1ccc(Nc3ccc(F)cc3N)cc1OC2 | 151 nM | 1170 nM | –
29 | O=C(Nc1cc(Nc2ccc3c(c2)OCc2cc(OCCN4CCOCC4)ccc2C3=O)ccc1F)c1ccccc1 | 17 nM | – | inhibition [2]: 36%
30 | COc1ccc2c(c1)C(=O)c1ccc(Nc3ccc(F)cc3F)cc1CC2 | 44 nM | 1650 nM | remaining at 3 h [4]: 85%
31 | O=C1c2ccc(Nc3ccc(F)cc3F)cc2CCc2ccc(O)cc21 | 49 nM | 1250 nM | remaining at 3 h [4]: 70%
32 | O=C1c2ccc(OCCN3CCOCC3)cc2COc2cc(Nc3ccc(F)cc3F)ccc21 | 33 nM | 71800 nM | –
33 | COc1ccc2c(c1)COc1cc(Nc3ccccc3N)ccc1C2=O | 132 nM | 71800 nM | –
34 | Cc1cc(F)c(NC(=O)c2ccsc2)cc1Nc1ccc2c(c1)OCc1ccc(OC[C@H]3COC(C)(C)O3)cc1C2=O | 1.8 nM | 287 nM | –
35 | O=C1c2cc(OCCCO)ccc2COc2cc(Nc3ccc(F)cc3F)ccc21 | 8 nM | 631 nM | –
36 | Nc1cccc(Nc2ccc3c(c2)OCc2ccc(N)cc2C3=O)c1 | 651 nM | 2430 nM | –
37 | O=C1c2ccc(Nc3ccc(F)cc3F)cc2OCc2cccc(OC[C@@H](O)CO)c21 | > 10000 nM | – | –
38 | Cc1cc(F)ccc1Nc1ccc2c(c1)OCc1cc(OCCN3CCOCC3)ccc1C2=O | 160 nM | – | –
39 | O=C1c2cc(OCCC3CCCCC3)ccc2COc2cc(Nc3ccc(F)cc3F)ccc21 | – | 18600 nM | inhibition [9]: 41.3%
40 | O=C(Nc1cccc(Nc2ccc3c(c2)OCc2c(OCCN4CCOCC4)cccc2C3=O)c1)c1ccoc1 | 25 nM | 51400 nM | –
41 | O=C1c2cc(OCCN3CCOCC3)ccc2COc2cc(Nc3ccc(F)cc3F)ccc21 | 21 nM | 429 nM | –
42 | Cc1cc(F)c(NC(=O)c2ccsc2)cc1Nc1ccc2c(c1)OCc1ccc(OCCN3CCOCC3)cc1C2=O | 1.7 nM | 148 nM | –
43 | CC(=O)OCCOc1ccc2c(c1)C(=O)c1ccc(Nc3ccc(F)cc3F)cc1OC2 | 22 nM | – | –
44 | O=C1c2ccc(Nc3ccc(F)cc3F)cc2OCc2c(OC[C@H](O)CO)cccc21 | 42 nM | – | inhibition [2]: 48.5%

Row | Structure (SMILES) | IC50 [1] | IC50 [3] | also measured
45 | COc1cccc2c1COc1cc(Nc3ccc(F)cc3F)ccc1C2=O | 63 nM | – | inhibition [2]: 44.7%
46 | Nc1ccc2c(c1)C(=O)c1ccc(Nc3ccc(F)cc3)cc1OC2 | 103 nM | 5700 nM | –
47 | O=C1c2cc(OC[C@H](O)CO)ccc2COc2cc(Nc3ccc(F)cc3F)ccc21 | 14 nM | 233 nM | Stability (Mus musculus [10]): Unstable; Stability (Mus musculus [11]): Unstable; Stability (Mus musculus [12]): Unstable; Stability (Mus musculus [13]): Unstable; Kel (Mus musculus [14]): 0.0243 h⁻¹; AUC(0-inf) [15]: 6990 ng·h/mL; AUC(0-t) [16]: 6590 ng·h/mL; t1/2 (Mus musculus [17]): 3.95 h; Tmax [18]: 1 h; Cmax [19]: 627 ng/mL
48 | O=C1c2ccc(Nc3ccc(F)cc3F)cc2CCc2ccc(OCCCO)cc21 | 13 nM | – | remaining at 3 h [4]: 90%
49 | COc1ccc2c(c1)COc1cc(Nc3ccc(F)cc3F)ccc1C2=O | 218 nM | – | –
50 | O=C1c2ccc(Nc3ccc(F)cc3F)cc2OCc2c(OCCC3CCOCC3)cccc21 | 571 nM | – | –
51 | Nc1ccccc1Nc1ccc2c(c1)OCc1cc(OCCN3CCOCC3)ccc1C2=O | 147 nM | 58700 nM | –
52 | O=C1c2ccc(OC[C@@H](O)CO)cc2COc2cc(Nc3ccc(F)cc3F)ccc21 | 27 nM | 28200 nM | –
53 | COc1ccc2c(c1)C(=O)c1ccc(Nc3ccc(F)cc3F)cc1OC2 | 115 nM | 4710 nM | –
54 | CCN(CC)CCOc1ccc2c(c1)C(=O)c1ccc(Nc3ccc(F)cc3F)cc1OC2 | 101 nM | 1060 nM | –
55 | O=C1c2ccc(Nc3ccc(F)cc3F)cc2CCc2ccc(OC[C@@H](O)CO)cc21 | – | – | remaining at 3 h [4]: 100%
56 | CC1(C)OC[C@@H](COc2ccc3c(c2)COc2cc(Nc4ccc(F)cc4F)ccc2C3=O)O1 | 665 nM | 91200 nM | –
57 | O=C1c2ccc(Nc3ccc(F)cc3F)cc2OCc2c(OCCN3CCOCC3)cccc21 | 34 nM | – | inhibition [2]: 32.2%
58 | O=C1c2ccc(OCCC3CCOCC3)cc2COc2cc(Nc3ccc(F)cc3F)ccc21 | 557 nM | – | –
59 | CC1(C)OC[C@@H](COc2cccc3c2COc2cc(Nc4ccc(F)cc4F)ccc2C3=O)O1 | 563 nM | – | inhibition [2]: 48.6%
60 | Nc1cc(F)ccc1Nc1ccc2c(c1)OCc1cc(OCCN3CCOCC3)ccc1C2=O | 41 nM | 94800 nM | –
61 | COc1cccc2c1C(=O)c1ccc(Nc3ccc(F)cc3F)cc1OC2 | 280 nM | – | –
62 | O=C1c2ccccc2COc2cc(Nc3ccc(F)cc3F)ccc21 | – | 22000 nM | –
63 | O=C1c2cc(OCCO)ccc2COc2cc(Nc3ccc(F)cc3F)ccc21 | 20 nM | 588 nM | –
64 | Cc1ccccc1Nc1ccc2c(c1)OCc1cc(OCCN3CCOCC3)ccc1C2=O | 85 nM | – | inhibition [2]: 30.3%
65 | O=C1c2cc(OCCC3CCOCC3)ccc2COc2cc(Nc3ccc(F)cc3F)ccc21 | 79 nM | 364 nM | –
